{
  "source": "ChEMBL document CHEMBL5033990",
  "about": "“Novel Aryl-Substituted Pyrimidones as Inhibitors of 3-Mercaptopyruvate Sulfurtransferase with Antiproliferative Efficacy in Colon Cancer” (J Med Chem, 2021)",
  "data": [
    {"experiment": "Inhibition of recombinant human 3-MST expressed in Escherichia coli assessed as inhibition of H2S generation using 3-MP as substrate preincubated with enzyme for 1 hr followed by incubation with substrate for 1 hr by AzMC probe based fluorescence analysis", "how_it_was_run": "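Same 3-MST/3-MP/AzMC assay, 1 h preincubation then 1 h kinetic read, at 3, 10, 30, 100 and 300 μM (final DMSO 0.3%). Run for compounds inhibiting at least 60% at 100 μM. Three experiments in triplicate. IC50 from nonlinear fit of data taken between min 20 and 40 of the 60 min read.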", "units": {"IC50": "µM"}, "values": [
      {"smiles": "Cc1cc(=O)[nH]c(SCC(=O)c2ccc(O)c(Cl)c2)n1", "IC50": 25.3},
      {"smiles": "Cc1cc(=O)[nH]c(SCC(=O)c2ccc(O)c(F)c2)n1", "IC50": 28},
      {"smiles": "O=C(CSc1nccc(=O)[nH]1)c1ccc(O)c(F)c1", "IC50": 21.6},
      {"smiles": "O=C(CSc1nccc(=O)[nH]1)c1ccc2ncccc2c1", "IC50": 15.5},
      {"smiles": "Cc1cc(O)nc(SCC(=O)c2ccc(O)cc2)n1", "IC50": 10.8},
      {"smiles": "Cc1cc(O)nc(SCC(=O)c2ccc(O)c(O)c2)n1", "IC50": 15.6},
      {"smiles": "O=C(CSc1nccc(=O)[nH]1)c1ccc(O)c(Cl)c1", "IC50": 18.8},
      {"smiles": "O=C(CSc1nccc(=O)[nH]1)c1cc(Cl)c(O)c(Cl)c1", "IC50": 12.1},
      {"smiles": "O=C(CSc1nccc(=O)[nH]1)c1ccc(O)c(I)c1", "IC50": 14.2},
      {"smiles": "Cc1cc(=O)[nH]c(SCC(=O)c2ccc(O)c(C(N)=O)c2)n1", "IC50": 21.3},
      {"smiles": "NC(=O)c1cc(C(=O)CSc2nccc(=O)[nH]2)ccc1O", "IC50": 20.2},
      {"smiles": "Nc1c(Cl)cc(C(=O)CSc2nccc(=O)[nH]2)cc1Cl", "IC50": 6.6},
      {"smiles": "O=C(CSc1nccc(=O)[nH]1)c1cc(O)cc(O)c1", "IC50": 34.1},
      {"smiles": "Cc1cc(=O)[nH]c(SCC(=O)c2ccc(F)c3ccccc23)n1", "IC50": 35.9},
      {"smiles": "Cc1cc(=O)[nH]c(SCC(=O)c2cc(Cl)c(O)c(Cl)c2)n1", "IC50": 13.4}
    ]},
    {"experiment": "Inhibition of GYY4137-induced H2S release assessed as H2S-induced fluorescence signal at 300 uM measured after 2 hrs by AzMC probe based fluorescence analysis", "type": "functional", "design": "scale not given: the % may be the effect or the level left", "how_it_was_run": "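H2S scavenging/interference check in 50 mM Tris-HCl pH 8: compound at 300 μM with 100 μM AzMC and 5 mM GYY4137 as nonenzymatic H2S donor. Fluorescence read kinetically for 2 h at 37 °C (ex 365/em 450 nm). Signal loss above 20% flagged as potential scavenger/interferer.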", "units": {"Activity": "%"}, "values": [
      {"smiles": "Cc1cc(=O)[nH]c(SCC(=O)c2ccc(O)c(Cl)c2)n1", "Activity": "< 80"},
      {"smiles": "Cc1cc(=O)[nH]c(SCC(=O)c2ccc(O)c(F)c2)n1", "Activity": "< 80"},
      {"smiles": "O=C(CSc1nccc(=O)[nH]1)c1ccc(O)c(F)c1", "Activity": "< 80"},
      {"smiles": "O=C(CSc1nccc(=O)[nH]1)c1ccc2ncccc2c1", "Activity": "< 80"},
      {"smiles": "Cc1cc(O)nc(SCC(=O)c2ccc(O)cc2)n1", "Activity": "< 80"},
      {"smiles": "Cc1cc(O)nc(SCC(=O)c2ccc(O)c(O)c2)n1", "Activity": "< 80"},
      {"smiles": "O=C(CSc1nccc(=O)[nH]1)c1ccc(O)c(Cl)c1", "Activity": "< 80"},
      {"smiles": "O=C(CSc1nccc(=O)[nH]1)c1cc(Cl)c(O)c(Cl)c1", "Activity": "< 80"},
      {"smiles": "O=C(CSc1nccc(=O)[nH]1)c1ccc(O)c(I)c1", "Activity": "< 80"},
      {"smiles": "Cc1cc(=O)[nH]c(SCC(=O)c2ccc(O)c(C(N)=O)c2)n1", "Activity": "< 80"},
      {"smiles": "NC(=O)c1cc(C(=O)CSc2nccc(=O)[nH]2)ccc1O", "Activity": "< 80"},
      {"smiles": "Nc1c(Cl)cc(C(=O)CSc2nccc(=O)[nH]2)cc1Cl", "Activity": "< 80"},
      {"smiles": "O=C(CSc1nccc(=O)[nH]1)c1cc(O)cc(O)c1", "Activity": "< 80"},
      {"smiles": "Cc1cc(=O)[nH]c(SCC(=O)c2cc(Cl)c(O)c(Cl)c2)n1", "Activity": "< 80"}
    ]}
  ]
}
